# Assays:
# [1] = system: Peptoniphilus asaccharolyticus; test: Antibacterial activity against beta-lactamase producing Peptoniphilus asaccharolyticus by CLSI agar dilution method in presence of clavulanate; assay type: functional
# Method in brief: (§1)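 CLSI agar dilution MICs for anaerobic blood isolates (nonduplicate) collected from bloodstream-infection patients at a Taiwanese tertiary hospital, January–December 2006. Isolates were spotted by Steers replicator onto supplemented Brucella blood agar and incubated anaerobically for 48 h at 35°C. MIC was the lowest drug concentration inhibiting growth. Each run included B. fragilis ATCC 25285, B. thetaiotaomicron ATCC 29741 and E. lentum ATCC 43055 as quality-control strains.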
# Fusobacterium mortiferum [2] = test: Antibacterial activity against Fusobacterium mortiferum assessed as resistant isolates by CLSI agar dilution method in presence of clavulanate; assay type: functional
# Method in brief: (§2)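 207 nonduplicate anaerobic blood isolates from patients with bloodstream infections at NTUH, collected January–December 2006. MICs were determined by agar dilution following CLSI guidelines. Inocula were applied with a Steers replicator onto supplemented Brucella blood agar and incubated 48 h at 35°C in an anaerobic chamber. MIC was the lowest concentration inhibiting growth. B. fragilis ATCC 25285, B. thetaiotaomicron ATCC 29741 and E. lentum ATCC 43055 served as controls in each run.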
# [3] = system: Peptoniphilus asaccharolyticus; test: Antibacterial activity against beta-lactamase producing Peptoniphilus asaccharolyticus assessed as resistant isolates by CLSI agar dilution method in presence of clavulanate; assay type: functional; method in brief: as §2
# [4] = system: Bacteroides thetaiotaomicron; test: Antibacterial activity against beta-lactamase producing Bacteroides thetaiotaomicron assessed as susceptible isolates by CLSI agar dilution method in presence of clavulanate; assay type: functional
# Method in brief: (§3)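 Agar dilution per CLSI guidelines on nonduplicate anaerobic bloodstream isolates collected at NTUH, January to December 2006. Isolates were spotted by Steers replicator onto supplemented Brucella blood agar and incubated anaerobically for 48 h at 35°C. MIC was the lowest drug concentration that inhibited growth. B. fragilis ATCC 25285, B. thetaiotaomicron ATCC 29741 and E. lentum ATCC 43055 were run as QC in each run.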
# Phocaeicola vulgatus [5] = test: Antibacterial activity against beta-lactamase producing Bacteroides vulgatus assessed as resistant isolates by CLSI agar dilution method in presence of clavulanate; assay type: functional; method in brief: as §2
# Clostridium septicum [6] = test: Antibacterial activity against beta-lactamase producing Clostridium septicum assessed as resistant isolates by CLSI agar dilution method in presence of clavulanate; assay type: functional; method in brief: as §2
# Prevotella bivia [7] = test: Antibacterial activity against Prevotella bivia assessed as resistant isolates by CLSI agar dilution method in presence of clavulanate; assay type: functional; method in brief: as §2
# Clostridium septicum [8] = test: Antibacterial activity against beta-lactamase producing Clostridium septicum by CLSI agar dilution method in presence of clavulanate; assay type: functional; method in brief: as §1
# Bacteroides caccae = test: Antibacterial activity against beta-lactamase producing Bacteroides caccae assessed as susceptible isolates by CLSI agar dilution method in presence of clavulanate; assay type: functional; method in brief: as §3
# Fusobacterium varium [9] = test: Antibacterial activity against Fusobacterium varium by CLSI agar dilution method in presence of clavulanate; assay type: functional; method in brief: as §3
# Fusobacterium mortiferum [10] = test: Antibacterial activity against Fusobacterium mortiferum by CLSI agar dilution method in presence of clavulanate; assay type: functional; method in brief: as §3
# Bacteroides fragilis = test: Antibacterial activity against Bacteroides fragilis assessed as resistant isolates by CLSI agar dilution method in presence of clavulanate; assay type: functional; method in brief: as §2
# Fusobacterium varium [11] = test: Antibacterial activity against Fusobacterium varium assessed as susceptible isolates by CLSI agar dilution method in presence of clavulanate; assay type: functional; method in brief: as §3
# Clostridium tertium [12] = test: Antibacterial activity against beta-lactamase producing Clostridium tertium assessed as resistant isolates by CLSI agar dilution method in presence of clavulanate; assay type: functional; method in brief: as §2
# Phocaeicola vulgatus [13] = test: Antibacterial activity against beta-lactamase producing Bacteroides vulgatus assessed as susceptible isolates by CLSI agar dilution method; assay type: functional
# Veillonella parvula = test: Antibacterial activity against Veillonella parvula by CLSI agar dilution method in presence of Tazobactam; assay type: functional; method in brief: as §3
# Bacteroides uniformis [14] = test: Antibacterial activity against beta-lactamase producing Bacteroides uniformis assessed as resistant isolates by CLSI agar dilution method in presence of Tazobactam; assay type: functional; method in brief: as §2
# [15] = system: Fusobacterium necrophorum; test: Antibacterial activity against Fusobacterium necrophorum by CLSI agar dilution method in presence of Tazobactam; assay type: functional; method in brief: as §3
# Bacteroides uniformis [16] = test: Antibacterial activity against beta-lactamase producing Bacteroides uniformis by CLSI agar dilution method in presence of Tazobactam; assay type: functional; method in brief: as §3
# Bacteroides uniformis [17] = test: Antibacterial activity against beta-lactamase producing Bacteroides uniformis assessed as susceptible isolates by CLSI agar dilution method in presence of Tazobactam; assay type: functional; method in brief: as §3
# Phocaeicola vulgatus [18] = test: Antibacterial activity against beta-lactamase producing Bacteroides vulgatus by CLSI agar dilution method; assay type: functional
# Finegoldia magna [19] = test: Antibacterial activity against beta-lactamase producing Finegoldia magna by CLSI agar dilution method in presence of Tazobactam; assay type: functional; method in brief: as §1
# Prevotella bivia [20] = test: Antibacterial activity against Prevotella bivia by CLSI agar dilution method; assay type: functional
# Prevotella buccae [21] = test: Antibacterial activity against Prevotella buccae assessed as resistant isolates by CLSI agar dilution method; assay type: functional, Segatella buccae
# [22] = system: Fusobacterium necrophorum; test: Antibacterial activity against Fusobacterium necrophorum assessed as susceptible isolates by CLSI agar dilution method; assay type: functional
# [23] = system: Peptostreptococcus anaerobius; test: Antibacterial activity against beta-lactamase producing Peptostreptococcus anaerobius assessed as susceptible isolates by CLSI agar dilution method; assay type: functional
# Fusobacterium nucleatum = test: Antibacterial activity against Fusobacterium nucleatum by CLSI agar dilution method; assay type: functional
# Finegoldia magna [24] = test: Antibacterial activity against beta-lactamase producing Finegoldia magna assessed as susceptible isolates by CLSI agar dilution method in presence of Tazobactam; assay type: functional; method in brief: as §1
# Clostridium tertium [25] = test: Antibacterial activity against beta-lactamase producing Clostridium tertium by CLSI agar dilution method; assay type: functional
# Fusobacterium varium [26] = test: Antibacterial activity against Fusobacterium varium assessed as susceptible isolates by CLSI agar dilution method; assay type: functional
# [27] = system: Bacteroides thetaiotaomicron; test: Antibacterial activity against beta-lactamase producing Bacteroides thetaiotaomicron by CLSI agar dilution method; assay type: functional
# [28] = system: Peptostreptococcus anaerobius; test: Antibacterial activity against beta-lactamase producing Peptostreptococcus anaerobius by CLSI agar dilution method in presence of Tazobactam; assay type: functional; method in brief: as §1
# Clostridium septicum [29] = test: Antibacterial activity against beta-lactamase producing Clostridium septicum assessed as resistant isolates by CLSI agar dilution method in presence of Tazobactam; assay type: functional; method in brief: as §2
# Parvimonas micra = test: Antibacterial activity against beta-lactamase producing Micromonas micros assessed as resistant isolates by CLSI agar dilution method in presence of Tazobactam; assay type: functional; method in brief: as §2
# Prevotella buccae [30] = test: Antibacterial activity against Prevotella buccae assessed as susceptible isolates by CLSI agar dilution method; assay type: functional, Segatella buccae
# Fusobacterium varium [31] = test: Antibacterial activity against Fusobacterium varium assessed as resistant isolates by CLSI agar dilution method; assay type: functional
# Bacteroides uniformis [32] = test: Antibacterial activity against beta-lactamase producing Bacteroides uniformis by CLSI agar dilution method; assay type: functional
# Prevotella bivia [33] = test: Antibacterial activity against Prevotella bivia assessed as susceptible isolates by CLSI agar dilution method in presence of Tazobactam; assay type: functional; method in brief: as §3
compound,measurement,setting,value
CC1(C)S[C@@H]2[C@H](NC(=O)[C@H](N)c3ccc(O)cc3)C(=O)N2[C@H]1C(=O)O [AMOXICILLIN],MIC50,[1],0.25 µg/mL
same,MIC90,[1],2 µg/mL
same,Activity,Fusobacterium mortiferum [2],7%
same,Activity,[3],3%
same,Activity,[4],63%
same,Activity,Phocaeicola vulgatus [5],30%
same,Activity,Clostridium septicum [6],4%
same,Activity,Prevotella bivia [7],6%
same,MIC50,Clostridium septicum [8],0.5 µg/mL
same,MIC90,Clostridium septicum [8],2 µg/mL
same,Activity,Bacteroides caccae,53%
same,MIC50,Fusobacterium varium [9],2 µg/mL
same,MIC90,Fusobacterium varium [9],4 µg/mL
same,MIC50,Fusobacterium mortiferum [10],2 µg/mL
same,MIC90,Fusobacterium mortiferum [10],4 µg/mL
same,Activity,Bacteroides fragilis,23%
same,Activity,Fusobacterium varium [11],89%
same,Activity,Clostridium tertium [12],4%
CCN1CCN(C(=O)N[C@@H](C(=O)N[C@@H]2C(=O)N3[C@@H]2SC(C)(C)[C@@H]3C(=O)O)c2ccccc2)C(=O)C1=O [PIPERACILLIN],Activity,Phocaeicola vulgatus [13],35%
same,MIC,Veillonella parvula,> 0.03 µg/mL
same,Activity,Bacteroides uniformis [14],4%
same,MIC50,[15],0.5 µg/mL
same,MIC90,[15],2 µg/mL
same,MIC50,Bacteroides uniformis [16],8 µg/mL
same,MIC90,Bacteroides uniformis [16],16 µg/mL
same,Activity,Bacteroides uniformis [17],96%
same,MIC50,Phocaeicola vulgatus [18],> 128 µg/mL
same,MIC90,Phocaeicola vulgatus [18],> 128 µg/mL
same,MIC,Finegoldia magna [19],0.03 µg/mL
same,MIC50,Finegoldia magna [19],0.03 µg/mL
same,MIC90,Finegoldia magna [19],2 µg/mL
same,MIC50,Prevotella bivia [20],16 µg/mL
same,MIC90,Prevotella bivia [20],128 µg/mL
same,Activity,Prevotella buccae [21],22%
same,Activity,[22],90%
same,Activity,[23],97%
same,MIC50,Fusobacterium nucleatum,2 µg/mL
same,MIC90,Fusobacterium nucleatum,8 µg/mL
same,Activity,Finegoldia magna [24],97%
same,MIC50,Clostridium tertium [25],0.25 µg/mL
same,MIC90,Clostridium tertium [25],2 µg/mL
same,Activity,Fusobacterium varium [26],90%
same,MIC50,[27],32 µg/mL
same,MIC90,[27],> 128 µg/mL
same,MIC,[28],0.03 µg/mL
same,MIC50,[28],0.03 µg/mL
same,MIC90,[28],2 µg/mL
same,Activity,Clostridium septicum [29],0%
same,Activity,Parvimonas micra,0%
same,Activity,Prevotella buccae [30],71%
same,Activity,Fusobacterium varium [31],10%
same,MIC50,Bacteroides uniformis [32],> 128 µg/mL
same,MIC90,Bacteroides uniformis [32],> 128 µg/mL
same,Activity,Prevotella bivia [33],100%

# — ChEMBL document CHEMBL1671627, “Increasing trends in antimicrobial resistance among clinically important anaerobes and Bacteroides fragilis isolates causing nosocomial infections: emerging resistance to carbapenems” (2008)
